{
  "source": "ChEMBL document CHEMBL4364301",
  "about": "(Eur J Med Chem, 2019)",
  "assay_type_in_all_cases": "functional",
  "key": {"LNCaP [1]": {"tested_on": "LNCaP", "assay": "Antiproliferative activity against human LNCAP cells assessed as T/C value at 1 x 10^-2 uM incubated for 96 hrs by propidium iodide based 2D monolayer assay", "method_in_brief": "(§1)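 Cells were kept in RPMI 1640 with 25 mM HEPES, 10% FCS and gentamicin at 37 °C under 5% CO2, and plated at 4,000-20,000 cells/well. After 24 h recovery, compound in medium or medium alone (control wells) was added at 10 half-log concentrations from 0.0032 to 100 µM, in triplicate, with at most 0.3% DMSO. After 96 h, wells were PBS-washed, stained with 7 µg/ml PI and 0.1% Triton X-100, and fluorescence read at 530/620 nm. IC50 came from a 4-parameter fit, geometric mean.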"}, "LNCaP [2]": {"tested_on": "LNCaP", "assay": "Antiproliferative activity against human LNCAP cells assessed as T/C value at 3.2 x 10^-2 uM incubated for 96 hrs by propidium iodide based 2D monolayer assay", "method_in_brief": "as §1"}, "LNCaP [3]": {"tested_on": "LNCaP", "assay": "Antiproliferative activity against human LNCAP cells assessed as T/C value at 1 x 10^-1 uM incubated for 96 hrs by propidium iodide based 2D monolayer assay", "method_in_brief": "as §1"}, "LNCaP [4]": {"tested_on": "LNCaP", "assay": "Antiproliferative activity against human LNCAP cells assessed as T/C value at 3.2 x 10^-1 uM incubated for 96 hrs by propidium iodide based 2D monolayer assay", "method_in_brief": "as §1"}, "LNCaP [5]": {"tested_on": "LNCaP", "assay": "Antiproliferative activity against human LNCAP cells assessed as T/C value at 1 uM incubated for 96 hrs by propidium iodide based 2D monolayer assay", "method_in_brief": "as §1"}, "LNCaP [6]": {"tested_on": "LNCaP", "assay": "Antiproliferative activity against human LNCAP cells assessed as T/C value at 3.2 uM incubated for 96 hrs by propidium iodide based 2D monolayer assay", "method_in_brief": "as §1"}, "LNCaP [7]": {"tested_on": "LNCaP", "assay": "Antiproliferative activity against human LNCAP cells assessed as T/C value at 1 x 10^1 uM incubated for 96 hrs by propidium iodide based 2D monolayer assay", "method_in_brief": "as §1"}, "LNCaP [8]": {"tested_on": "LNCaP", "assay": "Antiproliferative activity against human LNCAP cells assessed as T/C value at 3.2 x 10^1 uM incubated for 96 hrs by propidium iodide based 2D monolayer assay", "method_in_brief": "as §1"}, "LNCaP [9]": {"tested_on": "LNCaP", "assay": "Antiproliferative activity against human LNCAP cells assessed as T/C value at 1 x 10^2 uM incubated for 96 hrs by propidium iodide based 2D monolayer assay", "method_in_brief": "as §1"}, "CWR22R [10]": {"tested_on": "CWR22R", "assay": "Antiproliferative activity against human 22Rv1 cells assessed as T/C value at 3.2 x 10^-3 uM incubated for 96 hrs by propidium iodide based 2D monolayer assay", "method_in_brief": "as §1"}, "CWR22R [11]": {"tested_on": "CWR22R", "assay": "Antiproliferative activity against human 22Rv1 cells assessed as T/C value at 1 x 10^-2 uM incubated for 96 hrs by propidium iodide based 2D monolayer assay", "method_in_brief": "as §1"}, "CWR22R [12]": {"tested_on": "CWR22R", "assay": "Antiproliferative activity against human 22Rv1 cells assessed as T/C value at 3.2 x 10^-2 uM incubated for 96 hrs by propidium iodide based 2D monolayer assay", "method_in_brief": "as §1"}, "CWR22R [13]": {"tested_on": "CWR22R", "assay": "Antiproliferative activity against human 22Rv1 cells assessed as T/C value at 1 x 10^-1 uM incubated for 96 hrs by propidium iodide based 2D monolayer assay", "method_in_brief": "as §1"}, "CWR22R [14]": {"tested_on": "CWR22R", "assay": "Antiproliferative activity against human 22Rv1 cells assessed as T/C value at 3.2 x 10^-1 uM incubated for 96 hrs by propidium iodide based 2D monolayer assay", "method_in_brief": "as §1"}, "CWR22R [15]": {"tested_on": "CWR22R", "assay": "Antiproliferative activity against human 22Rv1 cells assessed as T/C value at 1 uM incubated for 96 hrs by propidium iodide based 2D monolayer assay", "method_in_brief": "as §1"}, "CWR22R [16]": {"tested_on": "CWR22R", "assay": "Antiproliferative activity against human 22Rv1 cells assessed as T/C value at 3.2 uM incubated for 96 hrs by propidium iodide based 2D monolayer assay", "method_in_brief": "as §1"}, "CWR22R [17]": {"tested_on": "CWR22R", "assay": "Antiproliferative activity against human 22Rv1 cells assessed as T/C value at 3.2 x 10^1 uM incubated for 96 hrs by propidium iodide based 2D monolayer assay", "method_in_brief": "as §1"}, "CWR22R [18]": {"tested_on": "CWR22R", "assay": "Antiproliferative activity against human 22Rv1 cells assessed as T/C value at 1 x 10^2 uM incubated for 96 hrs by propidium iodide based 2D monolayer assay", "method_in_brief": "as §1"}, "DU-145 [19]": {"tested_on": "DU-145", "assay": "Antiproliferative activity against human DU145 cells assessed as T/C value at 3.2 uM incubated for 96 hrs by propidium iodide based 2D monolayer assay", "method_in_brief": "as §1"}, "DU-145 [20]": {"tested_on": "DU-145", "assay": "Antiproliferative activity against human DU145 cells assessed as T/C value at 3.2 x 10^1 uM incubated for 96 hrs by propidium iodide based 2D monolayer assay", "method_in_brief": "as §1"}, "DU-145 [21]": {"tested_on": "DU-145", "assay": "Antiproliferative activity against human DU145 cells assessed as T/C value at 1 x 10^2 uM incubated for 96 hrs by propidium iodide based 2D monolayer assay", "method_in_brief": "as §1"}},
  "data": [
    {"smiles": "CNC(=O)c1ccc(N2C(=S)N(c3ccc(C#N)c(C(F)(F)F)c3)C(=O)C2(C)C)cc1F", "note": "[ENZALUTAMIDE]", "values": [
      {"measurement": "T/C", "setting": "LNCaP [1]", "value": 92, "unit": "%"},
      {"measurement": "T/C", "setting": "LNCaP [2]", "value": 100, "unit": "%"},
      {"measurement": "T/C", "setting": "LNCaP [3]", "value": 89, "unit": "%"},
      {"measurement": "T/C", "setting": "LNCaP [4]", "value": 77, "unit": "%"},
      {"measurement": "T/C", "setting": "LNCaP [5]", "value": 65, "unit": "%"},
      {"measurement": "T/C", "setting": "LNCaP [6]", "value": 69, "unit": "%"},
      {"measurement": "T/C", "setting": "LNCaP [7]", "value": 57, "unit": "%"},
      {"measurement": "T/C", "setting": "LNCaP [8]", "value": 28, "unit": "%"},
      {"measurement": "T/C", "setting": "LNCaP [9]", "value": 6, "unit": "%"},
      {"measurement": "T/C", "setting": "CWR22R [10]", "value": 96, "unit": "%"},
      {"measurement": "T/C", "setting": "CWR22R [11]", "value": 98, "unit": "%"},
      {"measurement": "T/C", "setting": "CWR22R [12]", "value": 99, "unit": "%"},
      {"measurement": "T/C", "setting": "CWR22R [13]", "value": 93, "unit": "%"},
      {"measurement": "T/C", "setting": "CWR22R [14]", "value": 96, "unit": "%"},
      {"measurement": "T/C", "setting": "CWR22R [15]", "value": 93, "unit": "%"},
      {"measurement": "T/C", "setting": "CWR22R [16]", "value": 88, "unit": "%"},
      {"measurement": "T/C", "setting": "CWR22R [17]", "value": 57, "unit": "%"},
      {"measurement": "T/C", "setting": "CWR22R [18]", "value": 13, "unit": "%"},
      {"measurement": "T/C", "setting": "DU-145 [19]", "value": 120, "unit": "%"},
      {"measurement": "T/C", "setting": "DU-145 [20]", "value": 84, "unit": "%"},
      {"measurement": "T/C", "setting": "DU-145 [21]", "value": 19, "unit": "%"}
    ]}
  ]
}
